Data set [1] can be described thus: Cytotoxicity against human MG63 cells assessed as decrease in cell viability up to 500 nM by MTT assay. It is filed as toxicity, cell-based. Particulars: mg-63. The essentials: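 MG63 cells; cell viability measured with compounds at concentrations up to 500 nM.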
Background: Tetrazolium dyes change colour on reduction, which living cells bring about.

Data set [2] deals with T1, Vitamin K-dependent gamma-carboxylase (Homo sapiens) (UniProt P38435).
T1 sequence (whole entry): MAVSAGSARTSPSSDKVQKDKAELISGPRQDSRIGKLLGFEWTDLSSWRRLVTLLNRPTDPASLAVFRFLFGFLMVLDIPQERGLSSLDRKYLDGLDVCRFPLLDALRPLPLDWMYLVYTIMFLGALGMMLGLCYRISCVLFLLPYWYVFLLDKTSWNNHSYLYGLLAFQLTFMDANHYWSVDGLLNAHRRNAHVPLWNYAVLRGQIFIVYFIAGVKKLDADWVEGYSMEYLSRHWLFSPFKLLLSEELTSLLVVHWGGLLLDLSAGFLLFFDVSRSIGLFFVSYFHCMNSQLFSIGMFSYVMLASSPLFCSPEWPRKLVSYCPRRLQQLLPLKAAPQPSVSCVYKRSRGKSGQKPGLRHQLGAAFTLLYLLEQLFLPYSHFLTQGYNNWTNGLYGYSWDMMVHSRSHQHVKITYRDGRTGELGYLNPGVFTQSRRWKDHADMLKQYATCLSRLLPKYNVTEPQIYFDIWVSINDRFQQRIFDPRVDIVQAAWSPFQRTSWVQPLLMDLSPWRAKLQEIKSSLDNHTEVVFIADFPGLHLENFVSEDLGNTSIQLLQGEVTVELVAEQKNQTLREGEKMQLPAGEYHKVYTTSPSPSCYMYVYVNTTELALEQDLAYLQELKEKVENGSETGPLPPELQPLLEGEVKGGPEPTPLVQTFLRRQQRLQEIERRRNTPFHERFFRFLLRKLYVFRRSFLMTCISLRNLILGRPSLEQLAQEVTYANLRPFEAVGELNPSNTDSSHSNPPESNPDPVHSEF
The experiment in a line: Activation of gamma-glutamyl carboxylase in human MG63 cells assessed as increase in carboxylated osteocalcin level at 50 nM after 72 hrs by enzyme immuno assay. It is filed as cell-based. Particulars: MG-63. In short, it runs like this:
(§1)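 Human osteosarcoma MG63 cells; uncarboxylated (ucOC) and carboxylated (cOC) osteocalcin measured in culture media/supernatants; untreated controls received no vitamin K or analogue; run in triplicate.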

Data set [3] concerns the target T1, Vitamin K-dependent gamma-carboxylase (Homo sapiens). As to the kind of experiment: Activation of gamma-glutamyl carboxylase in human MG63 cells assessed as reduction in un-carboxylated osteocalcin level at 50 nM after 72 hrs by enzyme immuno assay. The class given is cell-based. The note with it: MG-63. The essentials: as §1
For data set [4], the species on record is Rattus norvegicus. The experiment in a line: Toxicity in vitamin-K deficient diet fed Wistar-Kyoto rat assessed as change in body weight at 0.5 ug/g of food for 5 days. The note with it: in vivo, po, 120 h. It is filed as organism-based.
The species entered for data set [5] is Rattus norvegicus. As to the kind of experiment: Toxicity in vitamin-K deficient diet fed Wistar-Kyoto rat assessed as change in body weight at 5 ug/g of food for 2 to 5 days. The note with it: in vivo, po. It is filed as organism-based.
The species entered for data set [6] is Rattus norvegicus. As to the kind of experiment: Restoration of prothrombin activity in vitamin-K deficient diet fed Wistar-Kyoto rat assessed as plasma prothrombin level at 5 ug/g of food for 5 days by one-stage PT-based clotting assay (reference value: 60%). It is filed as functional.
The species named for data set [7] is Rattus norvegicus. As to the kind of experiment: Restoration of prothrombin activity in vitamin-K deficient diet fed Wistar-Kyoto rat assessed as plasma prothrombin level at 5 ug/g of food for 2 days by one-stage PT-based clotting assay (reference value: 60%). The class given is functional.

Structures are written as SMILES. Calls of active or inactive are those of the source. The calls are words filed in the database; no cut-off is given here.

In the case of `CCCCCCCCCCCCCCCCNC(=O)CC1=C(C)C(=O)c2ccccc2C1=O`, in data set [1], the Activity entry was “Non-Toxic”. Further, the outcome in data set [2] and in data set [3] was Active.
For `CC1=CC(=O)c2ccccc2C1=O` [MENADIONE], the Activity entry in data set [1] is “Non-Toxic”.
On to `CCOC(=O)CC1=C(C)C(=O)c2ccccc2C1=O`, for which the Activity result in data set [1] is recorded as “Non-Toxic”. For the same molecule, the result in data set [2] and in data set [3] was Active.
For the molecule `CCOC(=O)Cc1c(C)c(OC)c2ccccc2c1OC`, the Activity entry in data set [1] was “Non-Toxic”.
Regarding `CCCCCCCCCCCCCCCCCNC(=O)CC1=C(C)C(=O)c2ccccc2C1=O`, in data set [1], the Activity entry is given as “Non-Toxic”. Also, the result in data set [3] was Active.
For `COc1c(C)c(Br)c(OC)c2ccccc12`, in data set [1], the Activity result was “Non-Toxic”.
Take `CCCCCCCCCCCCCCCCCCNC(=O)CC1=C(C)C(=O)c2ccccc2C1=O`: the Activity entry in data set [1] was “Non-Toxic”. Moreover, in data set [3], the result was Active.
With `CCCCCCCCCCCCCCNC(=O)CC1=C(C)C(=O)c2ccccc2C1=O`, the Activity entry in data set [4] is recorded as “Non-Toxic”; in data set [1] it was “Non-Toxic”; in data set [5], “Non-Toxic”; in data set [6] it was 106%; in data set [7], 107%. Besides, the result in data set [2] and in data set [3] was Active.
Take `CC1=C(CC(=O)O)C(=O)c2ccccc2C1=O`: the Activity result in data set [1] was “Non-Toxic”. Besides, the outcome in data set [2] and in data set [3] was Active.
As to `CC(C)=CCC/C(C)=C/CC/C(C)=C/CC/C(C)=C/CC1=C(C)C(=O)c2ccccc2C1=O`, the result in data set [2] and in data set [3] was Active.
Take `CC1=C(Br)C(=O)c2ccccc2C1=O`: in data set [1], the Activity entry was “Non-Toxic”.
For `COc1c(C)c(CC(=O)O)c(OC)c2ccccc12`, the Activity entry in data set [1] is listed as “Non-Toxic”. Besides, the result in data set [2] and in data set [3] was Active.

For the origin of these results see ChEMBL document CHEMBL3870351, “Synthesis of 2-methyl-1,4-naphthoquinones with higher gamma-glutamyl carboxylase activity than MK-4 both in vitro and in vivo” (Bioorg Med Chem Lett, 2017).
